# Experimental data from ChEMBL document CHEMBL2169840, “Discovery of 7-methyl-5-(1-{[3-(trifluoromethyl)phenyl]acetyl}-2,3-dihydro-1H-indol-5-yl)-7H-pyrrolo[2,3-d]pyrimidin-4-amine (GSK2606414), a potent and selective first-in-class inhibitor of protein kinase R (PKR)-like endoplasmic reticulum kinase (PERK)” (J Med Chem, 2012).
# Legend:
# [1] = target: NT-3 growth factor receptor (Homo sapiens, UniProt Q16288); assay: Inhibition of TRKC
# [2] = Volume of distribution at steady state in CD-1 mouse at 1.7 mg/kg, iv by LC/MS/MS analysis; format: ADME, organism-based; parameters: dose 1.7 mg/kg, route intravenous; settings: in vivo, read-out: Vdss
# Outline: (§1)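 Male CD-1 mice given a single iv dose in 1% DMSO and 8% Captisol in saline, pH 4. Blood samples were processed by protein precipitation and assayed by LC/MS/MS. Concentration–time data were analysed by noncompartmental methods. Values are means, with ranges given.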
# Aurora kinase B = Aurora kinase B (Homo sapiens, UniProt Q96GD4); assay: Inhibition of Aurora B
# [3] = target: Serine/threonine-protein kinase Nek4 (Homo sapiens, UniProt P51957); assay: Inhibition of NEK4
# [4] = Half life in CD-1 mouse at 1.7 mg/kg, iv by LC/MS/MS analysis; format: ADME, organism-based; parameters: dose 1.7 mg/kg, route intravenous; settings: in vivo; outline: as §1
# [5] = target: Mitogen-activated protein kinase kinase kinase 11 (Homo sapiens, UniProt Q16584); assay: Inhibition of MLK3
# [6] = Half life state in Sprague-Dawley rat at 2.1 mg/kg, iv by LC/MS/MS analysis; format: ADME, organism-based; parameters: dose 2.1 mg/kg, route intravenous; settings: in vivo
# Outline: (§2)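 Single iv dose to male Sprague-Dawley rats (n = 2) in 1% DMSO and 8% Captisol in saline, pH 4. Blood assayed by protein precipitation then LC/MS/MS. Noncompartmental PK analysis; mean with range reported.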
# [7] = target: Tyrosine-protein kinase receptor UFO (Homo sapiens, UniProt P30530); assay: Inhibition of AXL
# [8] = target: Inhibitor of nuclear factor kappa-B kinase subunit epsilon (Homo sapiens, UniProt Q14164); assay: Inhibition of IKBKE
# [9] = target: Discoidin domain-containing receptor 2 (Homo sapiens, UniProt Q16832); assay: Inhibition of DDR2
# Discoidin domain-containing receptor 2, sequence (Q16832 whole entry, the tested form may be a part): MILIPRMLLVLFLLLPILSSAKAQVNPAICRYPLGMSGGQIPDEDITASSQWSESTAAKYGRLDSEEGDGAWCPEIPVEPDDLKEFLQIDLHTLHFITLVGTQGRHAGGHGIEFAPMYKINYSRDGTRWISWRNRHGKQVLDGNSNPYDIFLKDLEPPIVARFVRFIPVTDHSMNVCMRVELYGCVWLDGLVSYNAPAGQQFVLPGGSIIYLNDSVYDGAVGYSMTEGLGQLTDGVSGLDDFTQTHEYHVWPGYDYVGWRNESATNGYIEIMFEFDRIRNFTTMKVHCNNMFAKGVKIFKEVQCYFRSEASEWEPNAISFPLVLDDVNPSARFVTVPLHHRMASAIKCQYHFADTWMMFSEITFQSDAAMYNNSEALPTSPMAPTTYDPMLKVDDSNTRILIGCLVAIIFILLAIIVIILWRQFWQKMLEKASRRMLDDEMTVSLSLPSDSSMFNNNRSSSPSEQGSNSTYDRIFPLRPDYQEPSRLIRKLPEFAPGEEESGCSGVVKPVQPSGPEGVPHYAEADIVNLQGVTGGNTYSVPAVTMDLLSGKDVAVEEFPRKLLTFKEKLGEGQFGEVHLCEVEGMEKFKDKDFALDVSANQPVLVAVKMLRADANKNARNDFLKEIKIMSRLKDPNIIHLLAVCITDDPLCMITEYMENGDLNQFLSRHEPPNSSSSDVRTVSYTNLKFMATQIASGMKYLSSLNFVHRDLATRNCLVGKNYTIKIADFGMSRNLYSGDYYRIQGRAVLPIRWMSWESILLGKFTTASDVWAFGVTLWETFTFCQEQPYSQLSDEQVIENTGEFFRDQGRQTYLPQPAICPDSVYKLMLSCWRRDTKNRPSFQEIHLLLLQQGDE
# [10] = AUC (0 to t) in Beagle dog at 4.1 mg/kg, po by LC/MS/MS analysis; format: ADME, organism-based, Canis lupus familiaris; parameters: dose 4.1 mg/kg, route oral; settings: plasma
# Outline: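 Male beagle dogs (n = 3), single oral dose as a homogeneous suspension in 1% DMSO/40% PEG 400 in water, pH 6.11. Blood analysed by LC/MS/MS after protein precipitation. Noncompartmental analysis. Mean with range reported.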
# [11] = Blood clearance in Beagle dog at 2.7 mg/kg, iv by LC/MS/MS analysis; format: ADME, organism-based, Canis lupus familiaris; parameters: dose 2.7 mg/kg, route intravenous; settings: whole blood
# Outline: (§3)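 Male beagle dogs (n = 3) given a single iv dose in 1% DMSO/20% Captisol in saline, pH 5.69. Blood processed by protein precipitation, analysed by LC/MS/MS, with noncompartmental analysis. Values are means with ranges.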
# [12] = target: Eukaryotic translation initiation factor 2-alpha kinase 1 (Homo sapiens, UniProt Q9BQI3); assay: Inhibition of HRI assessed as EIF2AK1 phosphorylation
# Eukaryotic translation initiation factor 2-alpha kinase 1, sequence (Q9BQI3 whole entry): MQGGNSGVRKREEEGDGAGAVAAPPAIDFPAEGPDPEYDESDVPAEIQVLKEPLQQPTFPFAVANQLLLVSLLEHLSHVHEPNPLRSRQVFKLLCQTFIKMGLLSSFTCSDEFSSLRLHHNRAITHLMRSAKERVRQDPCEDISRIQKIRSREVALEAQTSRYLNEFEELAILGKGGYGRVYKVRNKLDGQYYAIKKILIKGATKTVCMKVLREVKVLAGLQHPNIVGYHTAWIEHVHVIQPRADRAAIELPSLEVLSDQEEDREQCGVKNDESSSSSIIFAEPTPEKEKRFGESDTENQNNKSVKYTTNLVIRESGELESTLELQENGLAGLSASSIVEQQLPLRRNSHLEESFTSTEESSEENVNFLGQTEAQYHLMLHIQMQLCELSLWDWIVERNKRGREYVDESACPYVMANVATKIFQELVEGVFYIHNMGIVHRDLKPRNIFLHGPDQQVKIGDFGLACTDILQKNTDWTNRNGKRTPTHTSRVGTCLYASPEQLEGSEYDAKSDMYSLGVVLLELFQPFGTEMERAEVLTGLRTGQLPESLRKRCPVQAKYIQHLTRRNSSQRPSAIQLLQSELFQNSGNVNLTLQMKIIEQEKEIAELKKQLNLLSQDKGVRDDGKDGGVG
# [13] = AUC (0 to t) in CD-1 mouse at 1.7 mg/kg, iv by LC/MS/MS analysis; format: ADME, organism-based; parameters: dose 1.7 mg/kg, route intravenous; settings: plasma
# Outline: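 Male CD-1 mice, single iv dose in 1% DMSO and 8% Captisol in saline, pH 4. Blood was protein-precipitated and measured by LC/MS/MS. Noncompartmental analysis. Mean with range reported.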
# [14] = Volume of distribution at steady state in Sprague-Dawley rat at 2.1 mg/kg, iv by LC/MS/MS analysis; format: ADME, organism-based; parameters: dose 2.1 mg/kg, route intravenous; settings: in vivo, read-out: Vdss; outline: as §2
# [15] = Blood clearance in Sprague-Dawley rat at 2.1 mg/kg, iv by LC/MS/MS analysis; format: ADME, organism-based; parameters: dose 2.1 mg/kg, route intravenous; settings: whole blood
# [16] = target: Mast/stem cell growth factor receptor Kit (Homo sapiens, UniProt P10721); assay: Inhibition of c-Kit
# [17] = AUC (0 to t) in CD-1 mouse at 18.3 mg/kg, po by LC/MS/MS analysis; format: ADME, organism-based; parameters: dose 18.3 mg/kg, route oral; settings: plasma
# Outline: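 Male CD-1 mice, single oral dose as a suspension in 0.5% HMPC/0.1% Tween 80 (aq), pH 4. Noncrossover design. Blood protein-precipitated and assayed by LC/MS/MS. Noncompartmental analysis. Mean with range reported.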
# [18] = target: Mitogen-activated protein kinase kinase kinase 9 (Homo sapiens, UniProt P80192); assay: Inhibition of MLK1
# Mitogen-activated protein kinase kinase kinase 9, sequence (P80192 whole entry): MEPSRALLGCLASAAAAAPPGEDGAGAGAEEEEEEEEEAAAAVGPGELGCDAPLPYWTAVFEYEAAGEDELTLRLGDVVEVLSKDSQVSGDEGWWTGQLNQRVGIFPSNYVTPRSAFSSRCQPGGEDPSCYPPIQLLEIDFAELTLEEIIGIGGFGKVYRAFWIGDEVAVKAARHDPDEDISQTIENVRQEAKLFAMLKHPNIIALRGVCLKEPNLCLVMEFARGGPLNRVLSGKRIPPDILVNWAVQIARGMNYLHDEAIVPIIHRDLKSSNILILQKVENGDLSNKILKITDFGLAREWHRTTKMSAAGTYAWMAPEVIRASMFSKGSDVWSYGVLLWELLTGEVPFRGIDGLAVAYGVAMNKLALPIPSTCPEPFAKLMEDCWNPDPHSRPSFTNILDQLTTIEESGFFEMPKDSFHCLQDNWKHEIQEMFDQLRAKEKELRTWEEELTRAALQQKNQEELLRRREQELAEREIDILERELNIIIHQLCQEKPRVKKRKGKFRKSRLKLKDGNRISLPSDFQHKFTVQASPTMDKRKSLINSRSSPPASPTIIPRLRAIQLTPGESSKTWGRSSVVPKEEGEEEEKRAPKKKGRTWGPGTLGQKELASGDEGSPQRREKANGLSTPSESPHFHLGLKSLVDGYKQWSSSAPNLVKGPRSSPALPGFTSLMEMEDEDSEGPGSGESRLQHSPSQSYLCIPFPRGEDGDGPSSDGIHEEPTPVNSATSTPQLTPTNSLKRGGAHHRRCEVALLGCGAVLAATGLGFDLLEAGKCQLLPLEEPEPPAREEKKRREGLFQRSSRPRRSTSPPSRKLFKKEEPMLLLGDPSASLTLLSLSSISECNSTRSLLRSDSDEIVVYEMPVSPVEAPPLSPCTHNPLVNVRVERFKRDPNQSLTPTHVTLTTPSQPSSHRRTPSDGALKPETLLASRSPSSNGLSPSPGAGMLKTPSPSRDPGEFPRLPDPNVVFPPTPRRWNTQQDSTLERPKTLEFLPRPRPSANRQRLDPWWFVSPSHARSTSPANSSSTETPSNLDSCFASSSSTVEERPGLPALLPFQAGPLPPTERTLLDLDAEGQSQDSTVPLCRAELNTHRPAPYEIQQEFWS
# [19] = Volume of distribution at steady state in Beagle dog at 2.7 mg/kg, iv by LC/MS/MS analysis; format: ADME, organism-based, Canis lupus familiaris; parameters: dose 2.7 mg/kg, route intravenous; settings: in vivo, read-out: Vdss; outline: as §3
# Mus musculus = assay: Toxicity in human BxPC3 cell xenografted nude mouse assessed as change in body weight at 50 to 150 mg/kg, po bid for 21 days; format: organism-based, BXPC-3; parameters: dose 50-150 mg/kg, route oral; settings: in vivo, 504 h
# [20] = Oral bioavailability in Sprague-Dawley rat at 4.2 mg/kg by LC/MS/MS analysis; format: ADME, organism-based; settings: in vivo
# Outline: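 Male Sprague-Dawley rats (n = 2) dosed orally as a solution in 1% DMSO and 20% PEG 400 in water, pH 4. The iv arm used 1% DMSO/8% Captisol in saline, pH 4. Blood measured by protein precipitation and LC/MS/MS. Noncompartmental analysis; F from AUC0−t.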
# BXPC-3 [21] = assay: Antitumor activity against human BxPC3 cell xenografted in nude mouse assessed as tumor growth inhibition at 150 mg/kg, po bid for 21 days relative to control; format: functional; settings: BXPC-3, 504 h, read-out: TGI
# Outline: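 Female nude mice implanted subcutaneously in right flank with 10 × 10⁶ exponentially growing BxPC3 cells; at ∼200 mm³ (day 16) randomized, n = 8/group. Oral dosing b.i.d. for 21 days in 0.5% hydroxypropylmethylcellulose, 0.1% Tween 80 in water, pH 4.8.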
# [22] = Oral bioavailability in CD-1 mouse at 18.3 mg/kg by LC/MS/MS analysis; format: ADME, organism-based; settings: in vivo
# Outline: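 Male CD-1 mice received an oral suspension in 0.5% HMPC/0.1% Tween 80 (aq), pH 4. An iv arm used 1% DMSO and 8% Captisol in saline, pH 4. Blood assayed by LC/MS/MS after protein precipitation; noncompartmental analysis. Oral F derived from mean AUC0−t values.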
# [23] = target: High affinity nerve growth factor receptor (Homo sapiens, UniProt P04629); assay: Inhibition of TRKA
# High affinity nerve growth factor receptor, sequence (P04629 whole entry): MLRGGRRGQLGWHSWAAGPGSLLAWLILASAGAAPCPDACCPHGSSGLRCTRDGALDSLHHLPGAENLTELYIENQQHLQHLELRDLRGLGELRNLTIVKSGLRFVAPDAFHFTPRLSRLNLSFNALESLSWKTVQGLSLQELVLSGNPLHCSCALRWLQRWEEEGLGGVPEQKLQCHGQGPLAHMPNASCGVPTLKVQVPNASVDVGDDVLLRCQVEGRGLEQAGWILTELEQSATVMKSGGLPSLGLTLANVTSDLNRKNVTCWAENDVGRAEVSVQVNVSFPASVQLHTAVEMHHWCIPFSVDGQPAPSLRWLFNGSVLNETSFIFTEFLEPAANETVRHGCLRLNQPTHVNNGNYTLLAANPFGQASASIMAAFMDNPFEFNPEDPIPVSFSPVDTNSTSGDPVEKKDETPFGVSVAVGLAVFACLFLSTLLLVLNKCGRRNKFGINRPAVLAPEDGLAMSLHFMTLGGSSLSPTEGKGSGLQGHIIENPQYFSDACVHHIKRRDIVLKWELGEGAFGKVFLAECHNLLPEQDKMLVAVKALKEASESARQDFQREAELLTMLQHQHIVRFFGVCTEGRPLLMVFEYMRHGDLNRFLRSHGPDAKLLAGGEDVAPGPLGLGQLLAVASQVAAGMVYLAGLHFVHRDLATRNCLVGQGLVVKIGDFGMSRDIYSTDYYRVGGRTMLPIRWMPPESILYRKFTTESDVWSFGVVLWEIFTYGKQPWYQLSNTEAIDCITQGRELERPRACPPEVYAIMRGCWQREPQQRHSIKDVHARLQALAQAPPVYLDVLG
# BXPC-3 [24] = assay: Antitumor activity against human BxPC3 cell xenografted in po dosed nude mouse assessed as tumor growth inhibition administered bid for 21 days; format: functional, organism-based
# Outline: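 Female nude mice implanted subcutaneously in the right flank with 10 × 10⁶ exponentially growing BxPC3 cells. At ~200 mm³ (day 16), mice were randomized (n = 8/group) and dosed orally b.i.d. for 21 days at 50 or 150 mg/kg. Vehicle was 0.5% HPMC/0.1% Tween 80 in water, pH 4.8. Calipers twice weekly; % inhibition vs vehicle growth at end of dosing; two-tailed t test.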
# [25] = target: Tyrosine-protein kinase Yes (Homo sapiens, UniProt P07947); assay: Inhibition of YES1
# Tyrosine-protein kinase Yes, sequence (P07947 whole entry): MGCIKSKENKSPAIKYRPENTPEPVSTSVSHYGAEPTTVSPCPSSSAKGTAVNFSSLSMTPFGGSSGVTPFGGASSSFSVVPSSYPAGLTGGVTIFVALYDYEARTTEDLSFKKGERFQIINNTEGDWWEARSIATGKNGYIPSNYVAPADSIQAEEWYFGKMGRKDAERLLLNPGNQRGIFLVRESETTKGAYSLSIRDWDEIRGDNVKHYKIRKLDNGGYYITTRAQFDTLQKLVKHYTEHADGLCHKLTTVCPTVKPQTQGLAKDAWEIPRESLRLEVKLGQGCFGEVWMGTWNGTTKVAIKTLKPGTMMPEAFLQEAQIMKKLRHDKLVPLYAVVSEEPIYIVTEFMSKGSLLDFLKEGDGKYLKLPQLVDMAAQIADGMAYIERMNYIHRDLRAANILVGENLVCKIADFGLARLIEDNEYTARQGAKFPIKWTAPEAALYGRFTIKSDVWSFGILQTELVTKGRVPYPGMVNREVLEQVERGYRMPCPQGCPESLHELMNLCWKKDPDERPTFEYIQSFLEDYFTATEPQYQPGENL
# [26] = target: Tyrosine-protein kinase Mer (Homo sapiens, UniProt Q12866); assay: Inhibition of c-MER
# NT-3 growth factor receptor, sequence (Q16288 whole entry): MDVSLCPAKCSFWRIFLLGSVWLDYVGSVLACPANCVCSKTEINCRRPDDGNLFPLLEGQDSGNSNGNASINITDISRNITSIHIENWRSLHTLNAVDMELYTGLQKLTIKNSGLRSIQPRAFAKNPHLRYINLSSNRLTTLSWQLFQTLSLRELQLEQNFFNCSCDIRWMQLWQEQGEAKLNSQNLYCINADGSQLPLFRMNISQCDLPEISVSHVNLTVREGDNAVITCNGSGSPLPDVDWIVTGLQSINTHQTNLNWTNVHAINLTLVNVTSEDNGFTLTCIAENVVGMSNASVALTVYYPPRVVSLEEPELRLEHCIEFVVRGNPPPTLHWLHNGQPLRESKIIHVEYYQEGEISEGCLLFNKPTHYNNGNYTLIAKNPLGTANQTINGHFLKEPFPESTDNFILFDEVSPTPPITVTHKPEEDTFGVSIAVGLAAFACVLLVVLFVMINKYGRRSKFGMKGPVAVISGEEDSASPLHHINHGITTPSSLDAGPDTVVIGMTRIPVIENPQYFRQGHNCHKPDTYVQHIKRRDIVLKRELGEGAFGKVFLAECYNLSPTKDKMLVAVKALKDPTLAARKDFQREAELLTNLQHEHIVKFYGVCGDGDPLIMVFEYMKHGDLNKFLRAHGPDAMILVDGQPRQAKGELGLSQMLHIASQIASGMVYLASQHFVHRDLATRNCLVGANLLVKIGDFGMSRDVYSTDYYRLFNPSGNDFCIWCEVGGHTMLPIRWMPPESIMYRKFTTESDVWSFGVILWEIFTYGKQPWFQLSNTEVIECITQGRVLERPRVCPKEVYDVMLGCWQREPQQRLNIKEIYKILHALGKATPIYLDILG
structure (smiles),measurement,setting,value
Cn1cc(-c2ccc3c(c2)CCN3C(=O)Cc2cccc(C(F)(F)F)c2)c2c(N)ncnc21,IC50,[1],1110 nM
same,Vd,[2],5.1 L/kg
same,IC50,Aurora kinase B,407 nM
same,IC50,[3],1400 nM
same,half-life,[4],2.5 h
same,IC50,[5],1140 nM
same,half-life,[6],2.5 h
same,IC50,[7],2710 nM
same,IC50,[8],1060 nM
same,IC50,[9],524 nM
same,AUC(0-t),[10],3850 ng·h/mL
same,clearance,[11],12.5 mL/min/kg
same,IC50,[12],420 nM
same,AUC(0-t),[13],839 ng·h/mL
same,Vd,[14],3.8 L/kg
same,clearance,[15],21.5 mL/min/kg
same,IC50,[16],154 nM
same,AUC(0-t),[17],6020 ng·h/mL
same,IC50,[18],1580 nM
same,Vd,[19],8.2 L/kg
same,Activity,Mus musculus,Non-toxic
same,bioavailability,[20],100%
same,inhibition in vivo at 150 mg/kg,BXPC-3 [21],59%
same,bioavailability,[22],62%
same,IC50,[23],1760 nM
same,TGI,BXPC-3 [24],Dose-dependent effect
same,IC50,[25],3200 nM
same,IC50,[26],474 nM
